Data reported in ChEMBL document CHEMBL1146654, “3-(7-Azaindolyl)-4-arylmaleimides as potent, selective inhibitors of glycogen synthase kinase-3” (Bioorg Med Chem Lett, 2004).

Columns and labels:
[1] = biological target: Tyrosine-protein kinase SYK (Homo sapiens) (UniProt P43405); assay: Inhibition of Syk protein tyrosine kinase; parameters: scale not given: the % may be the effect or the level left
Homo sapiens = species: Homo sapiens; assay: Inhibition of PKA; parameters: scale not given: the % may be the effect or the level left
[2] = biological target: 3-phosphoinositide-dependent protein kinase 1 (Homo sapiens, UniProt O15530); assay: (§1) Inhibition of PDK1
[3] = biological target: Mitogen-activated protein kinase 10 (Rattus norvegicus) (UniProt P49187); assay: Inhibition of c-Jun N-terminal kinase 3; parameters: scale not given: the % may be the effect or the level left
[4] = biological target: Rho-associated protein kinase 2 (Homo sapiens) (UniProt O75116); assay: (§2) Inhibition of ROCK-II; parameters: scale not given: the % may be the effect or the level left
[5] = biological target: Rho-associated protein kinase 2 (Rattus norvegicus) (UniProt Q62868); assay: as §2; parameters: scale not given: the % may be the effect or the level left
[6] = biological target: T1, Ribosomal protein S6 kinase alpha-5 (Homo sapiens, UniProt O75582); assay: (§3) Inhibition of MSK-1 kinase; parameters: scale not given: the % may be the effect or the level left
[7] = biological target: Protein kinase C alpha type (Homo sapiens, UniProt P17252); assay: Inhibition of PKCalpha; parameters: scale not given: the % may be the effect or the level left
[8] = biological target: T2, Protein kinase C beta type (Homo sapiens, UniProt P05771); assay: Inhibitory concentration against human protein kinase C-betaII using histone as substrate
[9] = biological target: Mitogen-activated protein kinase 14 (Homo sapiens) (UniProt Q16539); assay: Inhibition of Stress activated protein kinase 2a; parameters: scale not given: the % may be the effect or the level left
[10] = biological target: Platelet-derived growth factor receptor alpha (Homo sapiens) (UniProt P16234); assay: Inhibition of PDGFRalpha; parameters: scale not given: the % may be the effect or the level left
[11] = biological target: Protein kinase C gamma type (Homo sapiens, UniProt P05129); assay: Inhibitory activity of 10 uM compound against protein kinase C-gamma using histone as substrate
[12] = biological target: Fibroblast growth factor receptor 3 (Homo sapiens) (UniProt P22607); assay: Inhibition of Fibroblast growth factor receptor 3; parameters: scale not given: the % may be the effect or the level left
[13] = biological target: Mitogen-activated protein kinase 1 (Mus musculus) (UniProt P63085); assay: (§4) Inhibition of mitogen-activated protein kinase 2; parameters: scale not given: the % may be the effect or the level left
[14] = biological target: Mitogen-activated protein kinase 1 (Homo sapiens) (UniProt P28482); assay: as §4; parameters: scale not given: the % may be the effect or the level left
[15] = biological target: Mitogen-activated protein kinase 8 (Homo sapiens) (UniProt P45983); assay: Inhibition of c-Jun N-terminal kinase 1-alpha 1; parameters: scale not given: the % may be the effect or the level left
[16] = biological target: T3, Glycogen synthase kinase-3 beta (Homo sapiens, UniProt P49841); assay: Effective concentration of compound against glycogen synthase kinase-3 in HEK293 cells; assay type: functional, cell-based
How it was run: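 HEK293 cells exposed to compound; glycogen synthase activity then measured in cell extracts as ¹⁴C-UDP glucose incorporation into glycogen. EC₅₀ averaged from triplicate determinations.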
Target sequence in this assay (P49841 whole entry): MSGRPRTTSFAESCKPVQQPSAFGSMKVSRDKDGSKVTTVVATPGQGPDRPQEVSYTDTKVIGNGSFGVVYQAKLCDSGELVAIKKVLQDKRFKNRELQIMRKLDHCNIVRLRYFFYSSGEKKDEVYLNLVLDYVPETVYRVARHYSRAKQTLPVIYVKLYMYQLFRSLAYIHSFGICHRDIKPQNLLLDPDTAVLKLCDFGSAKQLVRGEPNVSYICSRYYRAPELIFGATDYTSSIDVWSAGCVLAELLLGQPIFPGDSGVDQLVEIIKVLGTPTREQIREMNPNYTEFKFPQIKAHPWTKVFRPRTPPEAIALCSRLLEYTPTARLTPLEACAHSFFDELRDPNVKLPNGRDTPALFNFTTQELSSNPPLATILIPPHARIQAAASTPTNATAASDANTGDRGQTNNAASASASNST

[17] = biological target: Ribosomal protein S6 kinase alpha-3 (Homo sapiens, UniProt P51812); assay: Inhibition of Ribosomal S6 kinase 3
[18] = biological target: CDK3/cyclin E (Homo sapiens) (UniProt P24864+O96020+Q00526); assay: Inhibition of Cyclin-dependent kinase 3-cyclin E; assay type: protein-complex assay; parameters: scale not given: the % may be the effect or the level left
[19] = biological target: Proto-oncogene tyrosine-protein kinase Src (Homo sapiens) (UniProt P12931); assay: Inhibition of c-Src tyrosine kinase; parameters: scale not given: the % may be the effect or the level left
[20] = biological target: RAF proto-oncogene serine/threonine-protein kinase (Homo sapiens) (UniProt P04049); assay: Inhibition of RAF proto-oncogene serine/threonine-protein kinase; parameters: scale not given: the % may be the effect or the level left
[21] = biological target: T4, 3-phosphoinositide-dependent protein kinase 1 (Homo sapiens) (UniProt O15530); assay: as §1; parameters: scale not given: the % may be the effect or the level left
T4 sequence (whole entry): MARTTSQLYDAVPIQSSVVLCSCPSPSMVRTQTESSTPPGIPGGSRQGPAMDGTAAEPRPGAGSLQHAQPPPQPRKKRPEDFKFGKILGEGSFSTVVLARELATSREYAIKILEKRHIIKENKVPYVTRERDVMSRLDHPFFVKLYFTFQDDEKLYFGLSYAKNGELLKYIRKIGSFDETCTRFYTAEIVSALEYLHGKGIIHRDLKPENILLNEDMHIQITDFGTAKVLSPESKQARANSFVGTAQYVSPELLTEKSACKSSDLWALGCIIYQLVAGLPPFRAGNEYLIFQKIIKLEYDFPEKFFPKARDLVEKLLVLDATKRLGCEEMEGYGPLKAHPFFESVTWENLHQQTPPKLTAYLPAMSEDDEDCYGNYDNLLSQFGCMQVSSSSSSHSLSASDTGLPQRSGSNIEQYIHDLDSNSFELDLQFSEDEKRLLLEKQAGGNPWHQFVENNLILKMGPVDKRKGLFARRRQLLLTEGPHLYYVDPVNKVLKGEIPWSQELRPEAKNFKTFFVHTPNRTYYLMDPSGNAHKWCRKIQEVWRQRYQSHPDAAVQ

[22] = biological target: Cyclin-dependent kinase 2/cyclin A (Homo sapiens, UniProt P24941); assay: Inhibition of Cyclin-dependent kinase 2-cyclin A; assay type: protein-complex assay
[23] = biological target: Mitogen-activated protein kinase 9 (Homo sapiens) (UniProt P45984); assay: Inhibition of c-Jun N-terminal kinase 2-alpha 2; parameters: scale not given: the % may be the effect or the level left
[24] = biological target: T3, Glycogen synthase kinase-3 beta; assay: Inhibition of glycogen synthase kinase-3 beta; parameters: scale not given: the % may be the effect or the level left
Target sequence in this assay (P49841 whole entry, looked up): as the sequence (P49841 whole entry) above

[25] = biological target: Tyrosine-protein kinase Lyn (Homo sapiens, UniProt P07948); assay: Inhibition of Protein tyrosine kinase Lyn
[26] = biological target: Cyclin-dependent kinase 1/cyclin B (Homo sapiens, UniProt P06493); assay: Inhibition of Cyclin-dependent kinase 1-cyclin B; assay type: protein-complex assay
[27] = biological target: MAP kinase-activated protein kinase 2 (Homo sapiens) (UniProt P49137); assay: Inhibition of MAP kinase-activated protein kinase 2; parameters: scale not given: the % may be the effect or the level left
[28] = system: Casein kinase I (Saccharomyces cerevisiae); assay: Inhibition of Casein kinase I; parameters: scale not given: the % may be the effect or the level left
[29] = biological target: T2, Protein kinase C beta type; assay: Inhibition of protein kinase C-betaII at 10 uM
[30] = biological target: T1, Ribosomal protein S6 kinase alpha-5; assay: as §3

Chain of CDK3/cyclin E (Homo sapiens) (O96020 whole entry, looked up): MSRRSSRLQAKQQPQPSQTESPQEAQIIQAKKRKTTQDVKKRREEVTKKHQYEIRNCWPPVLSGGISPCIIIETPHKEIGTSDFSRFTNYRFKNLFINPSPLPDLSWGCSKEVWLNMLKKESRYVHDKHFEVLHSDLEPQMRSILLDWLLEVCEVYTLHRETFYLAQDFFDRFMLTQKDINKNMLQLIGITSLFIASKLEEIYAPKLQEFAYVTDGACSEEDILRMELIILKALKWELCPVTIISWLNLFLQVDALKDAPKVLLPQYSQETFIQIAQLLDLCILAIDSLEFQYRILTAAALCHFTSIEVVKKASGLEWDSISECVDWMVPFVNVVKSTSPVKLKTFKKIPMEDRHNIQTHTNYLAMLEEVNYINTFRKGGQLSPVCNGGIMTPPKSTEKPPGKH
Chain of CDK3/cyclin E (Homo sapiens) (P24864 whole entry, looked up): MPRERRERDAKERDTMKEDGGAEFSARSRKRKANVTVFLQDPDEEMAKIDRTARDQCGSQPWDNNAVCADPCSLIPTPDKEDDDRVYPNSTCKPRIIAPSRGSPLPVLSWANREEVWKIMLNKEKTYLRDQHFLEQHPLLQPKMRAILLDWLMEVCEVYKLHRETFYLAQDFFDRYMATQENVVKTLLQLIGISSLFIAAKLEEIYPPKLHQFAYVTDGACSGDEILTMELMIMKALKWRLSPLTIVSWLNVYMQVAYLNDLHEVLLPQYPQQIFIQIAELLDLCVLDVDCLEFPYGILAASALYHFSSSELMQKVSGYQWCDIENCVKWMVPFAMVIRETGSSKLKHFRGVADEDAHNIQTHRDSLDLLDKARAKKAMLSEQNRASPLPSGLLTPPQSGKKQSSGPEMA
Chain of CDK3/cyclin E (Homo sapiens) (Q00526 whole entry, looked up): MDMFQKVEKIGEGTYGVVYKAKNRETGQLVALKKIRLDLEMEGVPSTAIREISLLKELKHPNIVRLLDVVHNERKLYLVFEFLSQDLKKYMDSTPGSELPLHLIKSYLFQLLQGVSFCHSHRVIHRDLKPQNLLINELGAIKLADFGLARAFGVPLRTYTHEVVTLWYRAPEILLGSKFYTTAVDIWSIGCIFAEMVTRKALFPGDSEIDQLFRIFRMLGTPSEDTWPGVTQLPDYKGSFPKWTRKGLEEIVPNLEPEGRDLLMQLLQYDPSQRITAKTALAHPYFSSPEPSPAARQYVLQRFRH
Chain of Mitogen-activated protein kinase 1 (Homo sapiens) (P28482 whole entry): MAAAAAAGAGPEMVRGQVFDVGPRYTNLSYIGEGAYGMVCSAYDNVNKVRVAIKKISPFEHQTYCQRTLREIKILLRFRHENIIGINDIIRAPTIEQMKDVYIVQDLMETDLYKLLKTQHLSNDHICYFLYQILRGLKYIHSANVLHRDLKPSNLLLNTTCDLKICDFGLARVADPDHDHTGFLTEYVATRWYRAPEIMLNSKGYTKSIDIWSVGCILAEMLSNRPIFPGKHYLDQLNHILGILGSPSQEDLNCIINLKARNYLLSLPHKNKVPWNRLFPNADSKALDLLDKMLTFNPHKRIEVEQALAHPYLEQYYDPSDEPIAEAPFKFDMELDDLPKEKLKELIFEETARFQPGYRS
Chain of Mitogen-activated protein kinase 8 (Homo sapiens) (P45983 whole entry): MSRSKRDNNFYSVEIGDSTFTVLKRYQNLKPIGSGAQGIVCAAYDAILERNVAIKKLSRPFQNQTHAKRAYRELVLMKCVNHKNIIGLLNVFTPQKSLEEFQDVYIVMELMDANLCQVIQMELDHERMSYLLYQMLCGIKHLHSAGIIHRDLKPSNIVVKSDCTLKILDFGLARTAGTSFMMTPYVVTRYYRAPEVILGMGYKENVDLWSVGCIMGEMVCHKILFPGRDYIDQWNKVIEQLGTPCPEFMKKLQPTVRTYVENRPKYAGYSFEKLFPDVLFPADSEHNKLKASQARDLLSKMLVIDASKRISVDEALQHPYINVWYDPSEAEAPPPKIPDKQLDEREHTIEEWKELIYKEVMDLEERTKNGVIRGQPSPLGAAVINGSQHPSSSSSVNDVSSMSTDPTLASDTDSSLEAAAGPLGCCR
Chain of Mitogen-activated protein kinase 14 (Homo sapiens) (Q16539 whole entry): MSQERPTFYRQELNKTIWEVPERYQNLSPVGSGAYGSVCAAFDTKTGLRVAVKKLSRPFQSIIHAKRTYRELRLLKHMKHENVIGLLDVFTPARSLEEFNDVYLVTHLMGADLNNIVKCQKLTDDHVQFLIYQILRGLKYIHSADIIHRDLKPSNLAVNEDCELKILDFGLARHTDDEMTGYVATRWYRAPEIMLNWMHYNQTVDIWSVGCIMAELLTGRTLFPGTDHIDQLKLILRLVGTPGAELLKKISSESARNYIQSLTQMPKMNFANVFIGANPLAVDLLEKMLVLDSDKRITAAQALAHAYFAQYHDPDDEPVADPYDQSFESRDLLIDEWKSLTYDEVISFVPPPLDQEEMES
Chain of Mitogen-activated protein kinase 9 (Homo sapiens) (P45984 whole entry, looked up): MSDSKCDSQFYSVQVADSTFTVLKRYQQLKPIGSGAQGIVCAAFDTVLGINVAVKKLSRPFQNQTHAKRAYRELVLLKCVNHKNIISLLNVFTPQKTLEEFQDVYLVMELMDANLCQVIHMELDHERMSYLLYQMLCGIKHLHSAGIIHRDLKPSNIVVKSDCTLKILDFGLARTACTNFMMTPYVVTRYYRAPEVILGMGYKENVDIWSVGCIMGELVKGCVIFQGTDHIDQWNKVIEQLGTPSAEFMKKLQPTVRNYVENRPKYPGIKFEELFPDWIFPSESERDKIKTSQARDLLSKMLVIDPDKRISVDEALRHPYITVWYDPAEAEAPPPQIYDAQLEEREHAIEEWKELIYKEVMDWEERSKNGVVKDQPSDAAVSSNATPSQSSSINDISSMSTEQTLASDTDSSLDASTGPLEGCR
Chain of Mitogen-activated protein kinase 1 (Mus musculus) (P63085 whole entry): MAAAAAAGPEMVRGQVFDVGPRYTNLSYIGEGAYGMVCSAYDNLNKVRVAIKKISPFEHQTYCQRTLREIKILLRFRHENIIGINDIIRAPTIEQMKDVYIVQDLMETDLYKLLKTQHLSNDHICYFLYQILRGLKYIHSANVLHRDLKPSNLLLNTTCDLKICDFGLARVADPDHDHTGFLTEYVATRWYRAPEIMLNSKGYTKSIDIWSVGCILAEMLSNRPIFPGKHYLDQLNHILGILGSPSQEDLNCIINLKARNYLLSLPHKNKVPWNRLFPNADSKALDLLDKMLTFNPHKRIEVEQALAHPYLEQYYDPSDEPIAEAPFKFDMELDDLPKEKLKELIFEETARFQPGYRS

Row | Structure (SMILES) | Activity [1] [%] | Activity (Homo sapiens) [%] | Activity [3] [%] | Activity [4] [%] | Activity [5] [%] | Activity [7] [%] | Activity [9] [%] | Activity [10] [%] | inhibition [11] [%] | Activity [12] [%] | Activity [13] [%] | Activity [14] [%] | Activity [15] [%] | Activity [18] [%] | Activity [19] [%] | Activity [20] [%] | Activity [21] [%] | IC50 [22] [nM] | Activity [23] [%] | Activity [24] [%] | also measured
1 | COc1ccccc1C1=C(c2cn(CCCNC(=O)OC(C)(C)C)c3ncccc23)C(=O)NC1=O | 88 | 95 | 68 | 78 | 91 | 38 | 109 | 108 | < 50 | 83 | 89 | 92 | 81 | 3 | 74 | 92 | 20 | 68 | 84 | 0 | IC50 [2]: 570 nM; Activity [6]: 61%; IC50 [8]: 2260 nM; EC50 [16]: 40 nM; IC50 [17]: 640 nM; IC50 [25]: 1800 nM; IC50 [26]: 170 nM
2 | COCCCn1cc(C2=C(c3ccccc3O)C(=O)NC2=O)c2cccnc21 | 86 | 92 | 52 | 100 | 94 | 46 | 84 | 99 | < 50 | 79 | 100 | 92 | 75 | 26 | 99 | 74 | 78 | 430 | 63 | 1 | Activity [27]: 97%; Activity [6]: 57%; IC50 [8]: 4360 nM; IC50 [17]: 2000 nM; IC50 [26]: 700 nM
3 | O=C1NC(=O)C(c2cn(CCCO)c3ncccc23)=C1c1ncc(C(F)(F)F)cc1Cl | 76 | 87 | 76 | 90 | 97 | 70 | 81 | 86 | < 50 | 64 | 93 | 91 | 80 | 62 | 93 | 74 | 79 | 2800 | 93 | 3 | Activity [27]: 85%; Activity [28]: 66%; EC50 [16]: 620 nM; inhibition [29]: < 50%; IC50 [26]: 5800 nM; IC50 [30]: > 10000 nM
